43 compounds from ChEMBL document CHEMBL3091446, “Development of fluorinated CB(2) receptor agonists for PET studies” (Bioorg Med Chem, 2013) can be followed below.

Data set [1] concerns the target T1, Cannabinoid receptor 2 (Homo sapiens, UniProt P34972). The data set is described as follows: Displacement of [3H]CP-55,940 from human recombinant cannabinoid CB2 receptor expressed in CHO cells at 1 uM. Type of data set: cell-based.
In data set [2] the target is T1, Cannabinoid receptor 2. Nature of the data set: Displacement of [3H]CP-55,940 from human recombinant cannabinoid CB2 receptor expressed in CHO cells. Type of data set: cell-based. On the technique in general: In a radioligand displacement assay an active substance lowers the binding of a labelled ligand.
Data set [3] concerns the target T2, Cannabinoid receptor 1 (Homo sapiens, UniProt P21554). The data set is described as follows: Binding affinity to human cannabinoid CB1 receptor.
Data set [4] concerns the target T1, Cannabinoid receptor 2. Nature of the data set: Binding affinity to human cannabinoid CB2 receptor. In a few lines: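 Membranes from sonicated CHO cells stably expressing human CB2 (about 100,000 cells/well). Incubated 120 min at 37 °C with 1 nM [3H]CP-55,940, test compound at 10^-10 to 10^-5 M, in TRIS pH 7.4 with 12 mM MgCl2 and 2% BSA. Nonspecific binding defined by 10 µM CP-55,940. Filtration and scintillation counting; duplicates. IC50 by nonlinear regression, converted to Ki by Cheng-Prusoff (Kd 11.8 nM).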

Data set [5] deals with T2, Cannabinoid receptor 1. Nature of the data set: Displacement of [3H]CP-55,940 from human recombinant cannabinoid CB1 receptor expressed in CHO cells. The data set is classed as cell-based.
Data set [6] can be described thus: Lipophilicity, log P of the compound. To be noted: octanol/water. The data set is classed as physicochemical.
For data set [7], the species on record is Homo sapiens. The data set is described as follows: Selectivity ratio of Ki for human recombinant cannabinoid CB1 receptor to Ki for human recombinant cannabinoid CB2 receptor.
Data set [8] can be described thus: Metabolic stability in mouse plasma assessed as compound remaining after 10 mins. Type of data set: ADME, cell-free. To be noted: read-out: Stability.

T1 sequence (P34972 whole entry): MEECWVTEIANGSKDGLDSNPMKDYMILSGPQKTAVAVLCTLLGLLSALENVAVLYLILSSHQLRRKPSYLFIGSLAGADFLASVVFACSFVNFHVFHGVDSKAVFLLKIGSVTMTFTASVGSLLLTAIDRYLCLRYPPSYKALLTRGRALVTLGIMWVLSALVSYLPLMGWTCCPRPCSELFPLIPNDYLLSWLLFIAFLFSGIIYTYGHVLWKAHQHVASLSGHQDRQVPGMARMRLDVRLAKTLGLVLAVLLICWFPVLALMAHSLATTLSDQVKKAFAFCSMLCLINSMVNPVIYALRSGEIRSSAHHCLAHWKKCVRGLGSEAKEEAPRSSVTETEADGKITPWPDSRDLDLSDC
T2 sequence (P21554 whole entry): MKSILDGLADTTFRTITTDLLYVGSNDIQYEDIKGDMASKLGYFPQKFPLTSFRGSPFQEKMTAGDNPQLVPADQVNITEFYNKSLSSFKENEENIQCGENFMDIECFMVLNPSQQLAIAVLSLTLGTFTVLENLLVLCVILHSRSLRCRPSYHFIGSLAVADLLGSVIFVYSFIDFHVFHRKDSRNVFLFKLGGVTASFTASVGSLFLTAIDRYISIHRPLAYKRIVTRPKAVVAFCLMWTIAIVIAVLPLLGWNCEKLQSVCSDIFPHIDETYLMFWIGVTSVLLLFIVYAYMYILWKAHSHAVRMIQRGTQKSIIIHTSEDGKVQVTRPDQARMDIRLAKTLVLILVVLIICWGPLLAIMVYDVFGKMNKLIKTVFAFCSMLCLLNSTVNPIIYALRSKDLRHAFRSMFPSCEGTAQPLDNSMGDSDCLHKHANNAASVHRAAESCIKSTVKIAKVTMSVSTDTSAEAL

Usually inhibition stands for the change of the read-out against control, counted positive when it falls. Consider `O=C(CCc1nc(-c2ccc(Br)cc2F)no1)Nc1ccc2c(c1)c1ccccc1n2CCO`, for which the inhibition in data set [1] is 35%.
For `O=C(CCc1nc(-c2ccc(Cl)cc2)no1)Nc1ccc2c(c1)c1ccccc1n2CCCF`, the inhibition in data set [1] was 43%.
Still for that read-out and setting: then `O=C(CCCc1nc(-c2ccc(Cl)cc2)no1)Nc1ccc2c(c1)c1ccccc1n2CCCO`, with 10%.
A word on the Ki: it is a dissociation constant, usually derived from enzyme kinetics or from competition with a known ligand. Take `O=C(CCCc1nc(-c2ccc(F)cc2Br)no1)Nc1ccc2c(c1)c1ccccc1n2CCF`: the inhibition constant Ki in data set [2] came to 559 nM.
As for `CCCCOc1c(OC)ccc2cc(C(=O)NCc3ccc([18F])cc3)c(=O)[nH]c12`, the Ki is more than 10000 nM in data set [3] and 2.8 nM in data set [4].
`O=C(CCCc1nc(-c2ccc(F)cc2)no1)Nc1ccc2c(c1)c1ccccc1n2CCCF`: the inhibition in data set [1] was 0%.
On the same count and under the same terms, then `Cc1ccc(-c2noc(CCC(=O)Nc3ccc4c(c3)c3ccccc3n4CCO)n2)cc1`, with 10%.
With `Cc1c(CCN2CCOCC2)c2cc(O[11CH3])ccc2n1C(=O)c1cccc(Cl)c1Cl`, the inhibition constant Ki in data set [3] is 6000 nM; in data set [4], 35 nM.
`O=C(CCc1nc(-c2ccc(Cl)cc2)no1)Nc1ccc2c(c1)c1ccccc1n2CCF`: the inhibition constant Ki in data set [2] is 291 nM.
As to `Cc1ccc(-c2noc(CCCC(=O)Nc3ccc4c(c3)c3ccccc3n4CCO)n2)cc1`, the inhibition in data set [1] came out at 4%.
Turning to `O=C(CCCc1nc(-c2ccc(Cl)cc2)no1)Nc1ccc2c(c1)c1ccccc1n2CCF`, the inhibition in data set [1] stood at 23%.
For `O=C(CCCc1nc(-c2ccc(F)cc2)no1)Nc1ccc2c(c1)c1ccccc1n2CCCO`, the inhibition in data set [1] is 19%.
The IC50 is the concentration that inhibits the measured activity by half. `O=C(CCc1nc(-c2ccc(F)cc2Br)no1)Nc1ccc2c(c1)c1ccccc1n2CCCCO`: the Ki in data set [2] was determined as 96 nM. For the same compound, the half-inhibitory concentration (IC50) in data set [5] is more than 1000 nM.
For `O=C(CCc1nc(-c2ccc(Cl)cc2)no1)Nc1ccc2c(c1)c1ccccc1n2CCO`, the inhibitory constant (Ki) in data set [2] stood at 990 nM.
As a reminder, the logP is the decadic logarithm of the partition coefficient of the neutral form, usually between octanol and water. The low end stands for lower lipophilicity, the high end for higher lipophilicity. For the compound `COc1ccc(S(=O)(=O)c2ccc([C@H](C)NS(C)(=O)=O)cc2)c(S(=O)(=O)c2ccc(O[11CH3])cc2)c1`, the inhibition constant (Ki) worked out at 79 nM in data set [3] and 4.5 nM in data set [4]. This compound returned a lipophilicity (logP) in data set [6] of 2.15.
For `O=C(CCCc1nc(-c2ccc(F)cc2)no1)Nc1ccc2c(c1)c1ccccc1n2CCO`, the inhibition in data set [1] is 12%.
Turning to `O=C(CCCc1nc(-c2ccc(F)cc2Br)no1)Nc1ccc2c(c1)c1ccccc1n2CCCF`, the inhibition in data set [1] was 25%.
For `O=C(CCc1nc(-c2ccc(F)cc2Br)no1)Nc1ccc2c(c1)c1ccccc1n2CCO`, the Ki in data set [2] was 367 nM.
Turning to `O=C(CCc1nc(-c2ccc(F)cc2)no1)Nc1ccc2c(c1)c1ccccc1n2CCCO`, the inhibitory constant (Ki) in data set [2] amounted to 195 nM.
On to `CCn1c2ccccc2c2cc(NC(=O)CCc3nc(-c4ccc(F)cc4C#N)no3)ccc21`, for which the inhibition constant (Ki) in data set [2] is 6.98 nM; in data set [5] it was more than 10000 nM.
On to `Cc1ccc(-c2noc(CCCC(=O)Nc3ccc4c(c3)c3ccccc3n4CCF)n2)cc1`, for which the inhibition in data set [1] stood at 0%.
The same measure, in the same setting: then `Cc1ccc(-c2noc(CCCC(=O)Nc3ccc4c(c3)c3ccccc3n4CCCF)n2)cc1`, with 0%.
With `O=C(CCc1nc(-c2ccc(F)cc2Br)no1)Nc1ccc2c(c1)c1ccccc1n2CCF`, in data set [2], the Ki was found to be 5.8 nM. The Ratio Ki in data set [7] is more than 200. Moreover, the IC50 in data set [5] is more than 1000 nM.
For the compound `O=C(CCc1nc(-c2ccc(F)cc2)no1)Nc1ccc2c(c1)c1ccccc1n2CCO`, the inhibitory constant (Ki) in data set [2] stood at 1100 nM.
Regarding `Cc1ccc(-c2noc(CCC(=O)Nc3ccc4c(c3)c3ccccc3n4CCCO)n2)cc1`, the inhibition in data set [1] is 28%.
Turning to `O=C(CCCc1nc(-c2ccc(F)cc2Br)no1)Nc1ccc2c(c1)c1ccccc1n2CCO`, the inhibition in data set [1] stood at 0%.
In the case of `O=C(CCCc1nc(-c2ccc(Cl)cc2)no1)Nc1ccc2c(c1)c1ccccc1n2CCO`, in data set [2], the Ki is 584 nM.
Consider `O=C(CCCc1nc(-c2ccc(F)cc2Br)no1)Nc1ccc2c(c1)c1ccccc1n2CCCO`, for which the inhibition in data set [1] stood at 9%.
Consider `O=C(CCc1nc(-c2ccc(F)cc2)no1)Nc1ccc2c(c1)c1ccccc1n2CCCF`, for which, in data set [1], the inhibition stood at 10%.
On to `O=C(CCc1nc(-c2ccc(F)cc2)no1)Nc1ccc2c(c1)c1ccccc1n2CCF`, for which the inhibition constant Ki in data set [2] worked out at 41 nM. In addition, the IC50 in data set [5] is more than 1000 nM.
Turning to `CCCCOc1c(OCC[18F])ccc2cc(C(=O)NC3CCCCC3)c(=O)[nH]c12`, the remaining at 10 min in data set [8] came to 41%. For the same compound, the inhibitory constant (Ki) in data set [3] is more than 1000 nM.
On to `O=C(CCc1nc(-c2ccc(F)cc2Br)no1)Nc1ccc2c(c1)c1ccccc1n2CCCF`, for which the Ki in data set [2] came to 1800 nM.
As to `Cc1s/c(=N\C(=O)C2C(C)(C)C2(C)C)n(CCO[11CH3])c1C`, the values for the Ki in data set [3] and in data set [4] were 270 nM and 0.64 nM, respectively.
For `N#Cc1cc(F)ccc1-c1noc(CCC(=O)Nc2ccc3c(c2)c2ccccc2n3CCF)n1`, the Ki in data set [2] worked out at 858 nM. In addition, the IC50 in data set [5] is more than 1000 nM.
In the case of `Cc1ccc(-c2noc(CCCC(=O)Nc3ccc4c(c3)c3ccccc3n4CCCO)n2)cc1`, the inhibition in data set [1] came to 13%.
For the compound `Cc1ccc(-c2noc(CCC(=O)Nc3ccc4c(c3)c3ccccc3n4CCF)n2)cc1`, the Ki in data set [2] came out at 377 nM.
Turning to `Cc1ccc(-c2noc(CCC(=O)Nc3ccc4c(c3)c3ccccc3n4CCCF)n2)cc1`, in data set [1], the inhibition was determined as 13%.
With `O=C(CCc1nc(-c2ccc(F)cc2Br)no1)Nc1ccc2c(c1)c1ccccc1n2CCCCF`, in data set [1], the inhibition was 35%.
On to `O=C(CCc1nc(-c2ccc(Br)cc2F)no1)Nc1ccc2c(c1)c1ccccc1n2CCF`, for which the Ki in data set [2] amounted to 476 nM.
As to `O=C(CCCc1nc(-c2ccc(F)cc2)no1)Nc1ccc2c(c1)c1ccccc1n2CCF`, in data set [1], the inhibition amounted to 25%.
Regarding `N#Cc1cc(F)ccc1-c1noc(CCC(=O)Nc2ccc3c(c2)c2ccccc2n3CCO)n1`, the Ki in data set [2] was 486 nM.
Consider `O=C(CCc1nc(-c2ccc(F)cc2Br)no1)Nc1ccc2c(c1)c1ccccc1n2CCCO`, for which the Ki in data set [2] stood at 33 nM. Moreover, the 50% inhibitory concentration (IC50) in data set [5] is more than 1000 nM.
As to `CCCCOc1c(O[11CH3])ccc2cc(C(=O)NC3CCCCC3)c(=O)[nH]c12`, the remaining at 10 min in data set [8] is 24%. This compound also gave a Ki in data set [3] of more than 1000 nM.
